Results taken from ChEMBL document CHEMBL2384961, “Geranylated flavonoids displaying SARS-CoV papain-like protease inhibition from the fruits of Paulownia tomentosa” (Bioorg Med Chem, 2013).

Assays:
[1] = (§1) Inhibition of SARS coronavirus papain-like protease (1541 to 1855 amino acids) expressed in Escherichia coli BL21 (DE3) using Z-RLRGG-AMC as substrate by fluorogenic assay; design: species or system Severe acute respiratory syndrome-related coronavirus
Procedure, shortened: (§2)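 Protease domain construct His-tagged, purified by nickel affinity, ion-exchange and gel filtration, tag removed by TEV. […] AMC release followed continuously at ex 360/em 460 nm. IC50 is the concentration giving 50% activity loss; three repeat experiments, standard deviation.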

[2] = tested on: Severe acute respiratory syndrome-related coronavirus; assay: as §1; procedure, shortened: as §2
[3] = Mixed-type of inhibition of SARS coronavirus papain-like protease (1541 to 1855 amino acids) expressed in Escherichia coli BL21 (DE3) using Z-RLRGG-AMC as substrate by Dixon plot analysis; design: species or system Severe acute respiratory syndrome-related coronavirus

Row | SMILES | IC50 [1] [µM] | inhibition [2] | Ki [3] [µM]
1 | COc1cc([C@H]2Oc3cc(O)c(C/C=C(\C)CCC=C(C)C)c(O)c3C(=O)[C@@H]2O)ccc1O | 9.5 | Dose-dependent effect | 6.6
2 | COc1cc([C@@H]2CC(=O)c3c(cc4c(c3O)CCC(C)(CCCC(C)(C)O)O4)O2)cc(O)c1OC (some centres undefined) | 11.6 | Dose-dependent effect | 5
3 | COc1ccc([C@@H]2CC(=O)c3c(cc(O)c(C/C=C(\C)CCC=C(C)C)c3O)O2)cc1O | 12.7 | Dose-dependent effect | 6.9
4 | COc1cc([C@@H]2CC(=O)c3c(cc4c(c3O)CCC(C)(CCCC(C)(C)O)O4)O2)cc(OC)c1O (some centres undefined) | 12.5 | Dose-dependent effect | 13
5 | COc1ccc([C@@H]2CC(=O)c3c(cc4c(c3O)CCC(C)(CCCC(C)(C)O)O4)O2)cc1O (some centres undefined) |  | Dose-dependent effect | 
6 | COc1ccc([C@H]2Oc3cc(O)c(C/C=C(\C)CCC=C(C)C)c(O)c3C(=O)[C@@H]2O)cc1O | 9.2 | Dose-dependent effect | 6.3
7 | CC(C)(O)CCCC1(C)CCc2c(cc3c(c2O)C(=O)C[C@@H](c2ccc(O)c(O)c2)O3)O1 (some centres undefined) | 6.2 | Dose-dependent effect | 4.8
8 | CC(C)=CCC/C(C)=C/Cc1c(O)cc2c(c1O)C(=O)C[C@@H](c1ccc(O)c(O)c1)O2 [NYMPHAEOL A] | 10.4 | Dose-dependent effect | 5.1
9 | CC(C)=CCC/C(C)=C/Cc1c(O)cc2c(c1O)C(=O)C[C@@H](c1ccc(O)cc1)O2 [BONANNIONE A] | 14.4 | Dose-dependent effect | 7.8
10 | COc1cc([C@@H]2CC(=O)c3c(cc(O)c(C/C=C(\C)CCC=C(C)C)c3O)O2)cc(OC)c1O | 13.9 | Dose-dependent effect | 8.4
11 | COc1cc([C@H]2Oc3cc4c(c(O)c3C(=O)[C@@H]2O)CCC(C)(CCCC(C)(C)O)O4)ccc1O (some centres undefined) | 5 | Dose-dependent effect | 3.7
12 | COc1cc([C@@H]2CC(=O)c3c(cc(O)c(C/C=C(\C)CCC=C(C)C)c3O)O2)ccc1O | 13.2 | Dose-dependent effect | 7.1
